Reference: ChEMBL document CHEMBL3576825, “Antineoplastic agents. 600. From the South Pacific Ocean to the silstatins” (J Nat Prod, 2015)

What was measured:
NCI-H460 = assay: Cytotoxicity against human NCI-H460 cells after 48 hrs by sulforhodamine B assay; assay type: functional; conditions: NCI-H460, 48 h
Procedure, shortened: (§1)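 NCI standard SRB protocol. Cells were seeded in 5% FBS/RPMI-1640 and incubated 24 h, then given serial dilutions of compound for 48 h. Plates were fixed with trichloroacetic acid, stained with sulforhodamine B and read by microplate reader. GI50, the concentration giving a 50% reduction in net protein increase, was calculated from optical density data.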

SF-268 = assay: Cytotoxicity against human SF268 cells after 48 hrs by sulforhodamine B assay; assay type: functional; conditions: SF-268, 48 h; procedure, shortened: as §1
[1] = Cytotoxicity against human KM20L2 cells after 48 hrs by sulforhodamine B assay; assay type: functional; conditions: KM-20L2, 48 h; procedure, shortened: as §1
MCF7 = assay: Cytotoxicity against human MCF7 cells after 48 hrs by sulforhodamine B assay; assay type: functional; conditions: MCF7, 48 h; procedure, shortened: as §1
DU-145 = assay: Cytotoxicity against human DU145 cells after 48 hrs by sulforhodamine B assay; assay type: functional; conditions: DU-145, 48 h; procedure, shortened: as §1
[2] = Cytotoxicity against human BxPC3 cells after 48 hrs by sulforhodamine B assay; assay type: functional; conditions: BXPC-3, 48 h; procedure, shortened: as §1
[3] = Cytotoxicity against human CRL2221 cells after 48 hrs by sulforhodamine B assay; assay type: cell-based
[4] = Cytotoxicity against human MCF10A cells after 48 hrs by sulforhodamine B assay; assay type: cell-based, MCF-10A

| Structure (SMILES) | GI50 (NCI-H460) [nM] | GI50 (SF-268) [nM] | GI50 [1] [nM] | GI50 (MCF7) [nM] | GI50 (DU-145) [nM] | GI50 [2] [nM] | GI50 at 48 h [3] [nM] | GI50 at 48 h [4] [nM] |
| --- | --- | --- | --- | --- | --- | --- | --- | --- |
| CC(C)[C@@H]1NC(=O)[C@H](C)OC(=O)[C@@H](C(C)C)NC(=O)[C@@H](CC2CCCCC2)OC(=O)[C@H](C(C)C)NC(=O)[C@H](C)OC(=O)[C@@H](C(C)C)NC(=O)[C@@H](CC2CCCCC2)OC(=O)[C@H](C(C)C)NC(=O)[C@H](C)OC(=O)[C@@H](C(C)C)NC(=O)[C@@H](CC2CCCCC2)OC1=O | 314 | 63.6 | 141 | 141 | 173 | 392 |  |  |
| CC[C@H](C)[C@H]1OC(=O)[C@H](C(C)C)NC(=O)[C@H](C)OC(=O)[C@@H](C(C)C)NC(=O)[C@@H]([C@@H](C)CC)OC(=O)[C@H](C(C)C)NC(=O)[C@H](C)OC(=O)[C@@H](C(C)C)NC(=O)[C@@H]([C@@H](C)CC)OC(=O)[C@H](C(C)C)NC(=O)[C@H](C)OC(=O)[C@@H](C(C)C)NC1=O [BACILLISTATIN 1] | 1.2 | 0.39 | 0.75 | 0.53 | 1.3 | 0.82 |  |  |
| CC(C)C[C@H]1OC(=O)[C@H](C(C)C)NC(=O)[C@H](C)OC(=O)[C@@H](C(C)C)NC(=O)[C@@H](CC(C)C)OC(=O)[C@H]([C@@H](C)O)NC(=O)[C@H](C)OC(=O)[C@@H](C(C)C)NC(=O)[C@@H](CC(C)C)OC(=O)[C@H](C(C)C)NC(=O)[C@H](C)OC(=O)[C@@H](C(C)C)NC1=O | 2.8 | 2.7 | 2.9 | 1.9 | 5.2 | 3.5 |  |  |
| CC(C)C[C@H]1OC(=O)[C@H](C(C)C)NC(=O)[C@H](C)OC(=O)[C@@H](C(C)C)NC(=O)[C@@H](CC(C)C)OC(=O)[C@H](C(C)C)NC(=O)[C@H](C)OC(=O)[C@@H](C(C)C)NC(=O)[C@@H](CC(C)C)OC(=O)[C@H](C(C)C)NC(=O)[C@H](C)OC(=O)[C@@H](C(C)C)NC1=O | 0.61 | 0.18 | 0.14 | 0.095 | 0.36 | 0.69 |  |  |
| CC(C)C[C@H]1OC(=O)[C@H](C(C)C)NC(=O)[C@H](C)OC(=O)[C@@H](C(C)C)NC(=O)[C@@H](CC(C)C)OC(=O)[C@H](C(C)C)NC(=O)[C@H](C)OC(=O)[C@@H](C(C)C)NC(=O)[C@@H](CC2CCCCC2)OC(=O)[C@H](Cc2ccc(O)cc2)NC(=O)[C@H](C)OC(=O)[C@@H](C(C)C)NC1=O | 3.2 | 2.4 | 1.7 | 0.88 | 4.3 | 4.8 |  |  |
| CC(C)C[C@H]1OC(=O)[C@H](Cc2ccc(OC(C)(C)C)cc2)NC(=O)[C@H](C)OC(=O)[C@@H](C(C)C)NC(=O)[C@@H](CC(C)C)OC(=O)[C@H](C(C)C)NC(=O)[C@H](C)OC(=O)[C@@H](C(C)C)NC(=O)[C@@H](CC(C)C)OC(=O)[C@H](C(C)C)NC(=O)[C@H](C)OC(=O)[C@@H](C(C)C)NC1=O | 23 | 2 | 3.8 | 3.3 | 8.6 | 24 |  |  |
| CC(C)[C@@H]1NC(=O)[C@H](C)OC(=O)[C@@H](C(C)C)NC(=O)[C@@H](CC2CCCCC2)OC(=O)[C@H]([C@@H](C)OC(C)(C)C)NC(=O)[C@H](C)OC(=O)[C@@H](C(C)C)NC(=O)[C@@H](CC2CCCCC2)OC(=O)[C@H](C(C)C)NC(=O)[C@H](C)OC(=O)[C@@H](C(C)C)NC(=O)[C@@H](CC2CCCCC2)OC1=O | 240 | 56.3 | 60 | 56.3 | 90 | 135 |  |  |
| CC(C)C[C@H]1OC(=O)[C@H](C(C)C)NC(=O)[C@H](C)OC(=O)[C@@H](C(C)C)NC(=O)[C@@H](CC(C)C)OC(=O)[C@H](C(C)C)NC(=O)[C@H](C)OC(=O)[C@@H](C(C)C)NC(=O)[C@@H](CC2CCCCC2)OC(=O)[C@H](Cc2ccc(OC(C)(C)C)cc2)NC(=O)[C@H](C)OC(=O)[C@@H](C(C)C)NC1=O | 91 | 46 | 40 | 24 | 30 | 68 |  |  |
| CC(C)[C@@H]1NC(=O)[C@H](C)OC(=O)[C@@H](C(C)C)NC(=O)[C@@H](CC2CCCCC2)OC(=O)[C@H]([C@@H](C)O)NC(=O)[C@H](C)OC(=O)[C@@H](C(C)C)NC(=O)[C@@H](CC2CCCCC2)OC(=O)[C@H](C(C)C)NC(=O)[C@H](C)OC(=O)[C@@H](C(C)C)NC(=O)[C@@H](CC2CCCCC2)OC1=O | 16 | 3.4 | 3.4 | 2.4 | 3.9 | 24 |  |  |
| CC(C)[C@@H]1NC(=O)[C@H](C)OC(=O)[C@@H](C(C)C)NC(=O)[C@@H](CC2CCCCC2)OC(=O)[C@H](C(C)C)NC(=O)[C@H](C)OC(=O)[C@@H](C(C)C)NC(=O)[C@@H](CC2CCCCC2)OC(=O)[C@H](Cc2ccc(O)cc2)NC(=O)[C@H](C)OC(=O)[C@@H](C(C)C)NC(=O)[C@@H](CC2CCCCC2)OC1=O | 239 | 37.4 | 67.3 | 89.7 | 164 | 396 |  |  |
| CC(C)[C@@H]1NC(=O)[C@H](C)OC(=O)[C@@H](C(C)C)NC(=O)[C@@H](CC2CCCCC2)OC(=O)[C@H](C(C)C)NC(=O)[C@H](C)OC(=O)[C@@H](C(C)C)NC(=O)[C@@H](CC2CCCCC2)OC(=O)[C@H](Cc2ccc(OC(C)(C)C)cc2)NC(=O)[C@H](C)OC(=O)[C@@H](C(C)C)NC(=O)[C@@H](CC2CCCCC2)OC1=O | > 717 | > 717 | > 717 | > 717 | > 717 | > 717 |  |  |
| CC(C)C[C@H]1OC(=O)[C@H](C(C)C)NC(=O)[C@H](C)OC(=O)[C@@H](C(C)C)NC(=O)[C@@H](CC2CCCCC2)OC(=O)[C@H]([C@@H](C)O)NC(=O)[C@H](C)OC(=O)[C@@H](C(C)C)NC(=O)[C@@H](CC(C)C)OC(=O)[C@H](C(C)C)NC(=O)[C@H](C)OC(=O)[C@@H](C(C)C)NC1=O | 3.3 | 2.6 | 1.7 | 1.5 | 2.5 | 3.2 | 3.35 | 3.35 |
| CC(C)C[C@H]1OC(=O)[C@H](C(C)C)NC(=O)[C@H](C)OC(=O)[C@@H](C(C)C)NC(=O)[C@@H](CC2CCCCC2)OC(=O)[C@H]([C@@H](C)OC(=O)CCCN(C)C(=O)OCc2ccc(O[C@@H]3O[C@H](C(=O)O)[C@@H](O)[C@H](O)[C@H]3O)c([N+](=O)[O-])c2)NC(=O)[C@H](C)OC(=O)[C@@H](C(C)C)NC(=O)[C@@H](CC(C)C)OC(=O)[C@H](C(C)C)NC(=O)[C@H](C)OC(=O)[C@@H](C(C)C)NC1=O | 42 | 30 | 24 | 18.6 | 78.1 | 120 | 30 | 150 |
| CC[C@H](C)[C@H]1OC(=O)[C@H](C(C)C)NC(=O)[C@H](C)OC(=O)[C@@H](C(C)C)NC(=O)[C@@H]([C@@H](C)CC)OC(=O)[C@H](C(C)C)NC(=O)[C@H](C)OC(=O)[C@@H](C(C)C)NC(=O)[C@@H](CC(C)C)OC(=O)[C@H](C(C)C)NC(=O)[C@H](C)OC(=O)[C@@H](C(C)C)NC1=O | 0.39 | 1.6 | 0.23 | 0.27 | 0.75 | 0.29 |  |  |
| CC(C)C[C@H]1OC(=O)[C@H](Cc2ccc(O)cc2)NC(=O)[C@H](C)OC(=O)[C@@H](C(C)C)NC(=O)[C@@H](CC(C)C)OC(=O)[C@H](C(C)C)NC(=O)[C@H](C)OC(=O)[C@@H](C(C)C)NC(=O)[C@@H](CC(C)C)OC(=O)[C@H](C(C)C)NC(=O)[C@H](C)OC(=O)[C@@H](C(C)C)NC1=O | 3 | 3.3 | 0.9 | 1.3 | 4.2 | 4.1 |  |  |
| CC(C)C[C@H]1OC(=O)[C@H](C(C)C)NC(=O)[C@H](C)OC(=O)[C@@H](C(C)C)NC(=O)[C@@H](CC2CCCCC2)OC(=O)[C@H]([C@@H](C)OC(C)(C)C)NC(=O)[C@H](C)OC(=O)[C@@H](C(C)C)NC(=O)[C@@H](CC(C)C)OC(=O)[C@H](C(C)C)NC(=O)[C@H](C)OC(=O)[C@@H](C(C)C)NC1=O | 7.2 | 3.2 | 1.9 | 0.79 | 5.6 | 18 |  |  |
